# Measurements gathered from unrelated publications.
# Each line is one published result; the experiments were not run side by side.
# Target: cAMP-dependent protein kinase catalytic subunit PRKX (PRKX, Homo sapiens, UniProt P51817)
# One construct used (P51817 1-358): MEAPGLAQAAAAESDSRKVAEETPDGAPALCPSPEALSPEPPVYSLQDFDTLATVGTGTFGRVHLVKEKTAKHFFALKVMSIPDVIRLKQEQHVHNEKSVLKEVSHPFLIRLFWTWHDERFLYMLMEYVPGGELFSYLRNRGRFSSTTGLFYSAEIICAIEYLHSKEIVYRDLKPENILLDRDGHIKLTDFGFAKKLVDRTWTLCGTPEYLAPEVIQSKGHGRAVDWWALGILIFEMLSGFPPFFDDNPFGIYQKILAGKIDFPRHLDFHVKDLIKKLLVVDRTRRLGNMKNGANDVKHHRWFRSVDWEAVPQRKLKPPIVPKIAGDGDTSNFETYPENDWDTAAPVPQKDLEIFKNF
Compound,read-out,method,concentration,remaining binding [%]
Cc1cnc(Nc2ccc(C(=O)N3CCC(N4CCCC4)CC3)cc2)nc1-c1cc2ccccc2s1,binding,competition with immobilised ligand,1 µM,72
CN(C)c1nccc(-c2cnn3ncccc23)n1,binding,,1 µM,100
Cn1cc(Cl)c2c(Oc3c(F)cc(Nc4cc(Cl)nc(N)n4)cc3F)ccnc21,cell-free assay,competition with immobilised ligand,0.1 µM,100
N[C@H]1CCN(c2nccc(-c3cnn4ncccc34)n2)C1,binding,,1 µM,100
FC(F)(F)Oc1cccc(-c2cnc3ccc(-c4ccncc4)nn23)c1,cell-free assay,competition with immobilised ligand,5 µM,85
O=C(c1ccc(Nc2nccc(-c3cc4ccccc4s3)n2)cc1)N1CCC(N2CCCC2)CC1,binding,competition with immobilised ligand,1 µM,83
CN(c1nccc(-c2cnn3ncccc23)n1)C1CC1,binding,,1 µM,98
CCOC(=O)c1cc2cc(-c3cc(C(=O)NCc4ccc(C(=O)O)cc4)nn3C)ccc2[nH]1,cell-free assay,competition with immobilised ligand,0.1 µM,100
CNC(=O)[C@@H]1CC[C@@H](n2c(-c3ccc4cnccc4c3)nc3ccc(C(=O)NCc4cccc(C(N)=O)c4)cc32)C1,binding,competition with immobilised ligand,1 µM,100
C[C@@H]1CCN(c2nccc(-c3cnn4ncccc34)n2)C1,binding,,1 µM,100
CNC(=O)Nc1ccc2c(c1)[C@@]1(CC2)OC(=O)N(CC(=O)N(Cc2ccc(F)cc2)[C@@H](C)C(F)(F)F)C1=O,cell-free assay,competition with immobilised ligand,1 µM,100
O=C(NCCCN1CCOCC1)c1ccc(Nc2ncc(Cl)c(-c3ccc(Cl)s3)n2)cc1,binding,competition with immobilised ligand,1 µM,100
O=C(NCC1CCOCC1)c1n[nH]cc1NC(=O)c1c(F)cccc1F,binding,competition with immobilised ligand,1 µM,100
F[C@@H]1CCN(c2nccc(-c3cnn4ncccc34)n2)C1,binding,,1 µM,100
CO[C@H]1CC[C@H](CNc2ccc(S(=O)(=O)NC(=O)c3ccc(N4CCN(CC5=C(c6ccc(Cl)cc6)CC(C)(C)CC5)CC4)cc3Oc3cnc4[nH]ccc4c3)cc2[N+](=O)[O-])CC1,cell-free assay,competition with immobilised ligand,1 µM,100
COc1cnc(Nc2cccc(S(N)(=O)=O)c2)nc1N1CCN(c2ccccc2)C(=O)C1,binding,competition with immobilised ligand,1 µM,91
O=C(N[C@H]1CCCCC/C=C\C2C[C@@]2(C(=O)O)NC(=O)[C@@H]2C[C@@H](Oc3ccncc3)CN2C1=O)OC1CCCC1 (some centres unmarked),cell-free assay,competition with immobilised ligand,1 µM,80
CN(CCCC(F)(F)F)c1nccc(-c2cnn3ncccc23)n1,binding,,1 µM,100
C[C@@H](c1ccc(-n2cnc3c(N)ncnc32)cc1)N1CCc2nn(C)c(Cc3ccccc3)c2C1=O,binding,competition with immobilised ligand,0.1 µM,96
O=C(Nc1cnc(Oc2ccc(F)cc2)nc1)N1CCc2ncccc2[C@@H]1c1ccc(F)cc1,cell-free assay,competition with immobilised ligand,1 µM,93
